Reference: ChEMBL document CHEMBL1147868, “Synthesis of novel triazole derivatives as inhibitors of cytochrome P450 14alpha-demethylase (CYP51)” (2007)
≈ marks a conversion by molar mass, not a printed value.

Experiments:
Format in all cases: functional
Cryptococcus neoformans = test: Antifungal activity against Cryptococcus neoformans ATCC BLS108 after 72 hrs by micro-broth dilution method
Method in brief: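 This ATCC standard quality-control strain was tested in every assay by NCCLS microdilution. Test agents were dissolved in DMSO and serially diluted in growth medium. Cultures were incubated at 35 C and read at 72 h. MIC80 was the first well with approximately 80% reduced growth relative to the drug-free well.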

Candida albicans = test: Antifungal activity against Candida albicans ATCC Y0109 after 24 hrs by micro-broth dilution method
Method in brief: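 An ATCC standard quality-control strain was included in each run of an NCCLS micro-broth dilution assay. Compounds were dissolved in DMSO, serially diluted in growth medium and incubated at 35 C. Reading was at 24 h, and MIC80 was the first well showing roughly 80% growth reduction versus the drug-free control.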

Fonsecaea compacta = test: Antifungal activity against Fonsecaea compacta after 7 days by micro-broth dilution method; details: 168 h
Method in brief: (§1)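 Clinical isolates supplied by a hospital were tested by NCCLS broth microdilution. Compounds were dissolved in DMSO, serially diluted in growth medium, inoculated and incubated at 35 C. Growth was read at 7 days for filamentous fungi. MIC80 was taken as the first well with about 80% less growth than the drug-free well.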

Microsporum = test: Antifungal activity against Microsporum gypseum after 7 days by micro-broth dilution method; details: 168 h; method in brief: as §1
Candida tropicalis = test: Antifungal activity against Candida tropicalis after 7 days by micro-broth dilution method; details: 168 h
Method in brief: (§2)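 Micro-broth dilution followed NCCLS methods, using an ATCC standard quality-control strain for C. parapsilosis and a clinical isolate for C. tropicalis. Compounds were dissolved in DMSO, serially diluted in growth medium and incubated at 35 C. MIC80 was the first well with about 80% growth reduction compared with the drug-free well.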

Trichophyton rubrum = test: Antifungal activity against Trichophyton rubrum after 7 days by microbroth dilution method; details: 168 h; method in brief: as §1
Aspergillus fumigatus = test: Antifungal activity against Aspergillus fumigatus after 7 days by micro-broth dilution method; details: 168 h; method in brief: as §1
Candida parapsilosis = test: Antifungal activity against Candida parapsilosis ATCC 0306392 after 7 days by micro-broth dilution method; details: Lodderomyces parapsilosis, ATCC 0306392, 168 h; method in brief: as §2

Compound | MIC80 (Cryptococcus neoformans) [µg/mL] | MIC80 (Candida albicans) [µg/mL] | MIC80 (Fonsecaea compacta) [µg/mL] | MIC80 (Microsporum) [µg/mL] | MIC80 (Candida tropicalis) [µg/mL] | MIC80 (Trichophyton rubrum) [µg/mL] | MIC80 (Aspergillus fumigatus) [µg/mL] | MIC80 (Candida parapsilosis) [µg/mL]
CCCc1ccc(C(=O)Nc2ccc(N3CCN(CC(O)(Cn4cncn4)c4ccc(F)cc4F)CC3)c(F)c2)cc1 (configuration not stated) | 1 (≈ 1.73 µM) | 1 (≈ 1.73 µM) | 0.25 (≈ 0.432 µM) | 0.25 (≈ 0.432 µM) | 1 (≈ 1.73 µM) | 0.25 (≈ 0.432 µM) | 4 (≈ 6.91 µM) | 0.0625 (≈ 0.108 µM)
CCCCCc1ccc(C(=O)Nc2ccc(N3CCN(CC(O)(Cn4cncn4)c4ccc(F)cc4F)CC3)c(F)c2)cc1 (configuration not stated) | 0.25 (≈ 0.412 µM) | 0.25 (≈ 0.412 µM) | 1 (≈ 1.65 µM) | 1 (≈ 1.65 µM) | 4 (≈ 6.59 µM) | 1 (≈ 1.65 µM) | 4 (≈ 6.59 µM) | 0.25 (≈ 0.412 µM)
CC(C)(C)c1ccc(C(=O)Nc2ccc(N3CCN(CC(O)(Cn4cncn4)c4ccc(F)cc4F)CC3)c(F)c2)cc1 (configuration not stated) | 0.25 (≈ 0.422 µM) | 1 (≈ 1.69 µM) | 0.25 (≈ 0.422 µM) | 0.25 (≈ 0.422 µM) | 0.25 (≈ 0.422 µM) | 4 (≈ 6.75 µM) | 4 (≈ 6.75 µM) | 0.0625 (≈ 0.105 µM)
COc1ccc(C(=O)Nc2ccc(N3CCN(CC(O)(Cn4cncn4)c4ccc(F)cc4F)CC3)c(F)c2)cc1 (configuration not stated) | 0.0625 (≈ 0.11 µM) | 0.0152 (≈ 0.0268 µM) | 0.25 (≈ 0.441 µM) | 0.25 (≈ 0.441 µM) | 0.0152 (≈ 0.0268 µM) | 0.25 (≈ 0.441 µM) | 0.25 (≈ 0.441 µM) | 0.0152 (≈ 0.0268 µM)
CCC(C)n1ncn(-c2ccc(N3CCN(c4ccc(OCC5COC(Cn6cncn6)(c6ccc(Cl)cc6Cl)O5)cc4)CC3)cc2)c1=O (configuration not stated) [ITRACONAZOLE] | 1 (≈ 1.42 µM) | 1 (≈ 1.42 µM) | 0.25 (≈ 0.354 µM) | 0.0152 (≈ 0.0215 µM) | 0.25 (≈ 0.354 µM) | 0.0152 (≈ 0.0215 µM) | 1 (≈ 1.42 µM) | 0.25 (≈ 0.354 µM)
C[C@@H](c1ncncc1F)[C@](O)(Cn1cncn1)c1ccc(F)cc1F [VORICONAZOLE] | 0.0152 (≈ 0.0435 µM) | 0.0152 (≈ 0.0435 µM) | 0.0152 (≈ 0.0435 µM) | 0.0039 (≈ 0.0112 µM) | 0.25 (≈ 0.716 µM) | 0.0039 (≈ 0.0112 µM) | > 64 | 1 (≈ 2.86 µM)
O=C(Nc1ccc(N2CCN(CC(O)(Cn3cncn3)c3ccc(F)cc3F)CC2)c(F)c1)c1ccc([N+](=O)[O-])cc1 (configuration not stated) | 0.25 (≈ 0.43 µM) | 0.25 (≈ 0.43 µM) | 0.0625 (≈ 0.107 µM) | 0.0625 (≈ 0.107 µM) | 4 (≈ 6.88 µM) | 0.25 (≈ 0.43 µM) | 4 (≈ 6.88 µM) | 1 (≈ 1.72 µM)
Cc1cccc(C(=O)Nc2ccc(N3CCN(CC(O)(Cn4cncn4)c4ccc(F)cc4F)CC3)c(F)c2)c1 (configuration not stated) | 0.0625 (≈ 0.114 µM) | 0.0625 (≈ 0.114 µM) | 0.25 (≈ 0.454 µM) | 0.0152 (≈ 0.0276 µM) | 0.0152 (≈ 0.0276 µM) | 0.0625 (≈ 0.114 µM) | 1 (≈ 1.82 µM) | 0.0152 (≈ 0.0276 µM)
O=C(Nc1ccc(N2CCN(CC(O)(Cn3cncn3)c3ccc(F)cc3F)CC2)c(F)c1)c1ccc(F)cc1 (configuration not stated) | 0.0152 (≈ 0.0274 µM) | 0.0152 (≈ 0.0274 µM) | 0.0625 (≈ 0.113 µM) | 0.0152 (≈ 0.0274 µM) | 0.0152 (≈ 0.0274 µM) | 0.25 (≈ 0.451 µM) | 1 (≈ 1.8 µM) | 0.0039 (≈ 0.00703 µM)
Cc1ccccc1C(=O)Nc1ccc(N2CCN(CC(O)(Cn3cncn3)c3ccc(F)cc3F)CC2)c(F)c1 (configuration not stated) | 0.0625 (≈ 0.114 µM) | 0.0625 (≈ 0.114 µM) | 0.25 (≈ 0.454 µM) | 0.0152 (≈ 0.0276 µM) | 0.0152 (≈ 0.0276 µM) | 0.0625 (≈ 0.114 µM) | 1 (≈ 1.82 µM) | 0.0152 (≈ 0.0276 µM)
COc1ccc(C(=O)Nc2ccc(N3CCN(CC(O)(Cn4cncn4)c4ccc(F)cc4F)CC3)c(F)c2)cc1OC (configuration not stated) | 0.25 (≈ 0.419 µM) | 0.0625 (≈ 0.105 µM) | 0.25 (≈ 0.419 µM) | 0.25 (≈ 0.419 µM) | 0.0039 (≈ 0.00654 µM) | 0.25 (≈ 0.419 µM) | 1 (≈ 1.68 µM) | 0.0625 (≈ 0.105 µM)
COc1cccc(C(=O)Nc2ccc(N3CCN(CC(O)(Cn4cncn4)c4ccc(F)cc4F)CC3)c(F)c2)c1 (configuration not stated) | 0.0152 (≈ 0.0268 µM) | 0.0625 (≈ 0.11 µM) | 0.25 (≈ 0.441 µM) | 0.25 (≈ 0.441 µM) | 0.0152 (≈ 0.0268 µM) | 0.0152 (≈ 0.0268 µM) | 1 (≈ 1.76 µM) | 0.0152 (≈ 0.0268 µM)
CC(=O)N1CCN(c2ccc(OC[C@H]3CO[C@](Cn4ccnc4)(c4ccc(Cl)cc4Cl)O3)cc2)CC1 [KETOCONAZOLE] | 0.0625 (≈ 0.118 µM) | 0.0625 (≈ 0.118 µM) | 0.0625 (≈ 0.118 µM) | 0.0039 (≈ 0.00734 µM) | 0.0625 (≈ 0.118 µM) | 0.0625 (≈ 0.118 µM) | 1 (≈ 1.88 µM) | 0.0625 (≈ 0.118 µM)
O=C(Nc1ccc(N2CCN(CC(O)(Cn3cncn3)c3ccc(F)cc3F)CC2)c(F)c1)c1cccc(Cl)c1 (configuration not stated) | 0.25 (≈ 0.438 µM) | 0.25 (≈ 0.438 µM) | 0.25 (≈ 0.438 µM) | 0.0625 (≈ 0.109 µM) | 0.0625 (≈ 0.109 µM) | 0.0625 (≈ 0.109 µM) | 4 (≈ 7.01 µM) | 0.0152 (≈ 0.0266 µM)
CCc1ccc(C(=O)Nc2ccc(N3CCN(CC(O)(Cn4cncn4)c4ccc(F)cc4F)CC3)c(F)c2)cc1 (configuration not stated) | 0.0625 (≈ 0.111 µM) | 0.25 (≈ 0.443 µM) | 0.0625 (≈ 0.111 µM) | 0.25 (≈ 0.443 µM) | 0.0625 (≈ 0.111 µM) | 0.0625 (≈ 0.111 µM) | 1 (≈ 1.77 µM) | 4 (≈ 7.08 µM)
O=C(Nc1ccc(N2CCN(CC(O)(Cn3cncn3)c3ccc(F)cc3F)CC2)c(F)c1)c1ccccc1F (configuration not stated) | 0.0152 (≈ 0.0274 µM) | 0.0152 (≈ 0.0274 µM) | 0.0625 (≈ 0.113 µM) | 0.0625 (≈ 0.113 µM) | 0.0152 (≈ 0.0274 µM) | 0.0152 (≈ 0.0274 µM) | 4 (≈ 7.21 µM) | < 0.0039
O=C(Nc1ccc(N2CCN(CC(O)(Cn3cncn3)c3ccc(F)cc3F)CC2)c(F)c1)c1ccccc1Cl (configuration not stated) | 0.25 (≈ 0.438 µM) | 0.0152 (≈ 0.0266 µM) | 0.0625 (≈ 0.109 µM) | 0.0152 (≈ 0.0266 µM) | 0.0152 (≈ 0.0266 µM) | 0.0152 (≈ 0.0266 µM) | 1 (≈ 1.75 µM) | 0.0152 (≈ 0.0266 µM)
O=C(Nc1ccc(N2CCN(CC(O)(Cn3cncn3)c3ccc(F)cc3F)CC2)c(F)c1)c1ccc(Cl)cc1 (configuration not stated) | 0.25 (≈ 0.438 µM) | 0.0625 (≈ 0.109 µM) | 0.0625 (≈ 0.109 µM) | 0.25 (≈ 0.438 µM) | 0.0152 (≈ 0.0266 µM) | 0.0625 (≈ 0.109 µM) | 0.25 (≈ 0.438 µM) | 0.0152 (≈ 0.0266 µM)
COc1ccccc1C(=O)Nc1ccc(N2CCN(CC(O)(Cn3cncn3)c3ccc(F)cc3F)CC2)c(F)c1 (configuration not stated) | 0.0625 (≈ 0.11 µM) | 0.0625 (≈ 0.11 µM) | 0.25 (≈ 0.441 µM) | 0.0625 (≈ 0.11 µM) | 0.0152 (≈ 0.0268 µM) | 0.0625 (≈ 0.11 µM) | 1 (≈ 1.76 µM) | 0.25 (≈ 0.441 µM)
O=[N+]([O-])c1ccc(N2CCN(CC(O)(Cn3cncn3)c3ccc(F)cc3F)CC2)c(F)c1 (configuration not stated) | 0.0152 (≈ 0.0329 µM) | 0.0152 (≈ 0.0329 µM) | 0.0625 (≈ 0.135 µM) | 0.0152 (≈ 0.0329 µM) | 0.0152 (≈ 0.0329 µM) | 0.0152 (≈ 0.0329 µM) | 1 (≈ 2.16 µM) | 0.0039 (≈ 0.00843 µM)
CCCCc1ccc(C(=O)Nc2ccc(N3CCN(CC(O)(Cn4cncn4)c4ccc(F)cc4F)CC3)c(F)c2)cc1 (configuration not stated) | 1 (≈ 1.69 µM) | 1 (≈ 1.69 µM) | 0.0625 (≈ 0.105 µM) | 0.0625 (≈ 0.105 µM) | 1 (≈ 1.69 µM) | 1 (≈ 1.69 µM) | 16 (≈ 27 µM) | 1 (≈ 1.69 µM)
Cc1ccc(C(=O)Nc2ccc(N3CCN(CC(O)(Cn4cncn4)c4ccc(F)cc4F)CC3)c(F)c2)cc1 (configuration not stated) | 0.0625 (≈ 0.114 µM) | 0.0625 (≈ 0.114 µM) | 0.0625 (≈ 0.114 µM) | 1 (≈ 1.82 µM) | 0.0152 (≈ 0.0276 µM) | 0.0625 (≈ 0.114 µM) | 1 (≈ 1.82 µM) | 0.0152 (≈ 0.0276 µM)
O=C(Nc1ccc(N2CCN(CC(O)(Cn3cncn3)c3ccc(F)cc3F)CC2)c(F)c1)c1cccc(C(F)(F)F)c1 (configuration not stated) | 0.25 (≈ 0.414 µM) | 0.25 (≈ 0.414 µM) | 0.25 (≈ 0.414 µM) | 0.0625 (≈ 0.103 µM) | 0.25 (≈ 0.414 µM) | 0.0625 (≈ 0.103 µM) | 4 (≈ 6.62 µM) | 0.0152 (≈ 0.0251 µM)
O=C(Nc1ccc(N2CCN(CC(O)(Cn3cncn3)c3ccc(F)cc3F)CC2)c(F)c1)c1ccccc1 (configuration not stated) | 0.0625 (≈ 0.116 µM) | 0.0625 (≈ 0.116 µM) | 0.25 (≈ 0.466 µM) | 0.0152 (≈ 0.0283 µM) | 0.0039 (≈ 0.00727 µM) | 0.0152 (≈ 0.0283 µM) | 1 (≈ 1.86 µM) | 0.0152 (≈ 0.0283 µM)
